Format in all cases: functional
The subject of experiment [1] is Escherichia coli. Briefly: Antibacterial activity against Escherichia coli B assessed as bacterial growth at 1 mM after 20 hrs by turbidometry relative to control. The procedure, abridged:
(§1)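 Broth culture of E. coli B or Staph. aureus at inhibitor concentration 1 × 10^-3 M. Inoculum was 2% of stock culture added to each inhibitor solution. After 20 hr incubation at 37°C, turbidity was read at 500 nm and compared with controls.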

Experiment [2] relates to Staphylococcus aureus. As to the kind of experiment: Antibacterial activity against Staphylococcus aureus assessed as bacterial growth at 1 mM after 20 hrs by turbidometry relative to control. Summed up:
as §1

Experiment [3] deals with Escherichia coli. As to the kind of experiment: Antibacterial activity against Escherichia coli B assessed as bacterial growth at 0.1 mM after 20 hrs by turbidometry relative to control. The procedure, abridged:
(§2)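 Tested at 1 × 10^-4 M in broth culture, a lower level chosen for limited solubility. Each inhibitor solution received a 2% inoculum of E. coli B or Staph. aureus stock culture. Incubated 20 hr at 37°C, then growth read as turbidity at 500 nm against untreated controls.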

Experiment [4] has as its system Staphylococcus aureus. As to the kind of experiment: Antibacterial activity against Staphylococcus aureus assessed as bacterial growth at 0.1 mM after 20 hrs by turbidometry relative to control. The procedure, abridged:
as §2

Structures are written as SMILES.

On to `Nc1nc(-c2c[nH]c(=O)[nH]c2=O)cs1`, for which the Activity in experiment [1] and in experiment [2] was 90% each time.
As to `O=C(O)/C=C/c1c[nH]c(=O)[nH]c1=O`, the Activity in experiment [3] and in experiment [4] was 90% in each case.
As for `O=C(CO)c1c[nH]c(=O)[nH]c1=O`, the Activity in experiment [1] and in experiment [2] was 90% throughout.
In the case of `O=c1[nH]cc(-c2c[nH]cn2)c(=O)[nH]1`, the Activity in experiment [3] and in experiment [4] was 90% throughout.
Consider `C[N+](C)(C)CC(=O)c1c[nH]c(=O)[nH]c1=O.[Br-]`, for which the Activity in experiment [1] and in experiment [2] was 90% each time.
`O=c1[nH]cc(-c2ncc[nH]2)c(=O)[nH]1`: the Activity in experiment [3] and in experiment [4] was 90% each time.

Values taken from ChEMBL document CHEMBL3272251, “Synthesis of 5-substituted uracil derivatives” (1976).
